The record followed here is ChEMBL document CHEMBL4270578, “Synthesis and cytotoxic studies of novel 5-phenylisatin derivatives and their anti-migration and anti-angiogenic evaluation” (Eur J Med Chem, 2018).

In one experiment the test system is K562. Description: Antiproliferative activity against human K562 cells after 48 hrs by MTT assay. Format: functional, cell-based. The note with it: K562, 48 h. The gist of the method: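 MTT assay on K562 cells (RPMI-1640, 10% FBS) plated at 5 × 10^4 cells/ml for 2 h, then exposed to 10–100,000 nM compound for 48 h. MTT (5 mg/mL stock) added for 4 h before absorbance read. Viability normalized to DMSO controls (100%); IC50 from nonlinear regression, three independent assays.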
(In general: Tetrazolium assays rely on reduction of a dye to a coloured formazan, in cell work by metabolically active cells.)

In another experiment the test system is HepG2. Description: Antiproliferative activity against human HepG2 cells after 48 hrs by MTT assay. Format: functional, cell-based. The settings on record: HepG2, 48 h.

For `COc1ccc(-c2ccc3c(c2)C(=O)C(=O)N3Cc2ccc3c(c2)OCO3)cc1`, the figures for the IC50 with K562 and in the experiment with HepG2 were 30 nM and 440 nM, respectively.

Regarding `COc1ccc(CN2C(=O)C(=O)c3cc(-c4ccsc4)ccc32)cc1`, the IC50 in the experiment with K562 was 80 nM; in the experiment on HepG2 it was 3670 nM.

For the molecule `COc1ccc(-c2ccc3c(c2)C(=O)C(=O)N3CCOc2ccccc2)cc1`, the IC50 with K562 was 400 nM; with HepG2, 700 nM.

Molecule `COc1ccc(-c2ccc3c(c2)C(=O)C(=O)N3Cc2cccc(OC)c2)cc1` came in with an IC50 with HepG2 of 700 nM.

As for `COc1ccc(-c2ccc3c(c2)C(=O)C(=O)N3Cc2ccc(Cl)c(Cl)c2)cc1`, the IC50 is 430 nM in the experiment with K562 and 990 nM in the experiment on HepG2.

With `COc1ccc(CN2C(=O)C(=O)c3cc(-c4ccncc4)ccc32)cc1`, the IC50 with K562 was 40 nM; in the experiment with HepG2, over 10000 nM.

In the case of `COc1ccc(-c2ccc3c(c2)C(=O)C(=O)N3Cc2ccc(Br)cc2)cc1`, the figures for the IC50 with K562 and with HepG2 were 100 nM and 700 nM, respectively.

`COc1ccc(CN2C(=O)C(=O)c3cccc(-c4ccc(OC)cc4)c32)cc1`: the IC50 with K562 was 4430 nM; with HepG2, 8560 nM.

As to `CCN1C(=O)C(=O)c2cc(-c3ccc(OC)cc3)ccc21`, the IC50 stood at 2200 nM in the experiment with K562 and 4470 nM with HepG2.

For the molecule `COc1ccc(-c2ccc3c(c2)C(=O)C(=O)N3Cc2ccc(OC)c(OC)c2)cc1`, the IC50 turned out to be 60 nM in the experiment with K562 and 1350 nM in the experiment on HepG2.

For `COc1ccc(CN2C(=O)C(=O)c3cc(-c4ccc5ccccc5c4)ccc32)cc1`, the IC50 in the experiment with K562 was 340 nM; in the experiment on HepG2, over 10000 nM.

Consider `COc1ccc(CN2C(=O)C(=O)c3cc(-c4ccc(C)cc4)ccc32)cc1`, for which the IC50 with K562 was 400 nM; in the experiment on HepG2 it was over 10000 nM.

As to `COc1ccc(CN2C(=O)C(=O)c3cc(-c4ccc(O)cc4)ccc32)cc1`, the IC50 with K562 is 60 nM; in the experiment with HepG2 it was over 10000 nM.

With `COc1ccc(CN2C(=O)C(=O)c3cc(-c4ccc(F)cc4)ccc32)cc1`, the IC50 in the experiment on K562 amounted to 240 nM; with HepG2, 3150 nM.

Consider `COc1ccc(CN2C(=O)C(F)(F)c3cc(-c4ccc(OC)cc4)ccc32)cc1`, for which the IC50 in the experiment on K562 and in the experiment on HepG2 was over 10000 nM in each case.

Regarding `COc1ccc(CN2C(=O)Cc3cc(-c4ccc(OC)cc4)ccc32)cc1`, the IC50 in the experiment on K562 and with HepG2 was over 10000 nM in each case.

For the molecule `COc1ccc(-c2ccc3c(c2)C(=O)C(=O)N3Cc2ccc(F)cc2)cc1`, the results for the IC50 in the experiment on K562 and in the experiment on HepG2 were 560 nM and 1120 nM, respectively.

Take `COc1ccc(CN2C(=O)C(=O)c3cc(-c4ccc(OC(F)(F)F)cc4)ccc32)cc1`: the IC50 in the experiment on K562 was 60 nM; in the experiment with HepG2, 410 nM.

For `O=C1Nc2ccc(Br)cc2C1=O`, the IC50 in the experiment with K562 and in the experiment on HepG2 was over 10000 nM throughout.

For the molecule `COc1ccc(CN2C(=O)/C(=N\O)c3cc(-c4ccc(OC)cc4)ccc32)cc1`, the IC50 with K562 and in the experiment with HepG2 was over 10000 nM throughout.

In the case of `COc1ccc(CN2C(=O)C(=O)c3cc(-c4ccccc4OC)ccc32)cc1`, the IC50 in the experiment on K562 is 370 nM; in the experiment on HepG2 it was over 10000 nM.

Turning to `COc1ccc(CN2C(=O)C(=O)c3cc(-c4ccc(F)c(Cl)c4)ccc32)cc1`, the IC50 with K562 is 380 nM; in the experiment with HepG2 it was over 10000 nM.

Take `COc1ccc(-c2ccc3c(c2)C(=O)C(=O)N3Cc2ccccc2OC)cc1`: the IC50 in the experiment on K562 is 40 nM; in the experiment with HepG2 it was 130 nM.

In the case of `Cc1ccc2c(c1)C(=O)C(=O)N2`, the IC50 with K562 and in the experiment on HepG2 was over 10000 nM in each case.

For `COc1ccc(-c2ccc3c(c2)C(=O)C(=O)N3Cc2ccc(C(F)(F)F)cc2)cc1`, the IC50 in the experiment with K562 is 270 nM; with HepG2, 380 nM.

In the case of `O=C1Nc2ccccc2C1=O` [ISATIN], the IC50 in the experiment on K562 and in the experiment with HepG2 was over 10000 nM each time.

Take `COc1ccc(-c2ccc3c(c2)C(=O)C(=O)N3Cc2ccc3ccccc3c2)cc1`: the IC50 in the experiment with HepG2 was 380 nM.

With `C=CCN1C(=O)C(=O)c2cc(-c3ccc(OC)cc3)ccc21`, the IC50 in the experiment on K562 worked out at 390 nM; in the experiment on HepG2 it was 7090 nM.

Consider `COc1ccc(-c2ccc3c(c2)C(=O)C(=O)N3c2ccc(OC)cc2)cc1`, for which the 50% inhibitory concentration (IC50) in the experiment on K562 and in the experiment on HepG2 was over 10000 nM in each case.

As to `COc1ccc(CN2C(=O)C(=O)c3cc(-c4ccccc4)ccc32)cc1`, the IC50 in the experiment with K562 came out at 150 nM; with HepG2, 1080 nM.

Regarding `Cc1ccc(-c2ccc3c(c2)C(=O)C(=O)N3)cc1`, the IC50 in the experiment on K562 was over 10000 nM; in the experiment on HepG2, 6000 nM.

Consider `COC(=O)/C=C1\C(=O)N(Cc2ccc(OC)cc2)c2ccc(-c3ccc(OC)cc3)cc21`, for which the IC50 with K562 came out at 1900 nM; with HepG2, 4730 nM.

For `COc1ccc(CN2C(=O)C(O)c3cc(-c4ccc(OC)cc4)ccc32)cc1` (stereo not drawn), the IC50 turned out to be 140 nM with K562 and 700 nM in the experiment on HepG2.

Regarding `COc1ccc2c(c1)C(=O)C(=O)N2` [5-METHOXYISATIN], the IC50 in the experiment with K562 and in the experiment with HepG2 was over 10000 nM throughout.

Consider `CCCCc1ccc2c(c1)C(=O)C(=O)N2`, for which the IC50 in the experiment with K562 and in the experiment on HepG2 was over 10000 nM in each case.

Consider `O=C1Nc2ccc(Cl)cc2C1=O`, for which the IC50 with K562 and in the experiment with HepG2 was over 10000 nM throughout.

For the molecule `O=C1Nc2ccc(-c3ccc(C(F)(F)F)cc3)cc2C1=O`, the IC50 in the experiment with K562 was over 10000 nM; in the experiment on HepG2, 5430 nM.

As to `COc1ccc(-c2ccc3c(c2)C(=O)C(=O)N3Cc2ccccc2)cc1`, the IC50 with K562 was determined as 570 nM; in the experiment on HepG2, 1360 nM.

With `COc1ccc(CN2C(=O)/C(=C\c3ccc(C(C)C)cc3)c3cc(-c4ccc(OC)cc4)ccc32)cc1`, the IC50 in the experiment on K562 and in the experiment on HepG2 was over 10000 nM throughout.

Regarding `COc1ccc(CN2C(=O)C(=O)c3ccc(-c4ccc(OC)cc4)cc32)cc1`, the IC50 with K562 is 7460 nM; in the experiment with HepG2 it was over 10000 nM.

With `CC[C@@]1(O)C(=O)OCc2c1cc1n(c2=O)Cc2cc3ccccc3nc2-1` [CAMPTOTHECIN], the values for the IC50 in the experiment with K562 and in the experiment with HepG2 were 70 nM and 370 nM, respectively.

`O=C1Nc2ccc(-c3ccccc3)cc2C1=O`: the half-maximal inhibitory concentration (IC50) is over 10000 nM with K562 and 5330 nM in the experiment on HepG2.

For the molecule `COc1ccc(-c2ccc3c(c2)C(=O)C(=O)N3Cc2cc(C)cc(C)c2)cc1`, the IC50 in the experiment with K562 was found to be 140 nM; in the experiment with HepG2 it was 410 nM.

Turning to `COc1ccc(-c2ccc3c(c2)C(=O)C(=O)N3Cc2ccc(Cl)cc2)cc1`, the IC50 in the experiment on K562 came to 350 nM; in the experiment on HepG2, 250 nM.

Turning to `COc1ccc(CN2C(=O)C(=O)c3cc(-c4ccc(OC(C)C)cc4)ccc32)cc1`, the IC50 with K562 was 310 nM; in the experiment with HepG2, over 10000 nM.

On to `COc1ccc(-c2ccc3c(c2)C(=O)C(=O)N3Cc2ccc(C)cc2)cc1`, for which the results for the concentration for half-maximal inhibition (IC50) in the experiment with K562 and in the experiment with HepG2 were 270 nM and 330 nM, respectively.

Turning to `COc1ccc(-c2ccc3c(c2)C(=O)C(=O)N3)cc1`, the IC50 in the experiment on K562 came to 6920 nM; with HepG2, 960 nM.

In the case of `COc1ccc(CN2C(=O)/C(=C\c3ccc(C(F)(F)F)cc3)c3cc(-c4ccc(OC)cc4)ccc32)cc1`, the IC50 in the experiment with K562 is 1900 nM; in the experiment on HepG2 it was over 10000 nM.

`COc1ccc(-c2ccc3c(c2)C(=O)C(=O)N3C)cc1`: the IC50 in the experiment on K562 turned out to be 4980 nM; in the experiment with HepG2, 6670 nM.

For `COc1ccc(CN2C(=O)C(=O)c3c(-c4ccc(OC)cc4)cccc32)cc1`, the IC50 with K562 and in the experiment on HepG2 was over 10000 nM each time.

Consider `COc1ccc(CN2C(=O)C(=O)c3cc(-c4ccc(C(F)(F)F)cc4)ccc32)cc1`, for which the IC50 with K562 was 350 nM; in the experiment with HepG2, 820 nM.

With `COc1ccc(CN2C(=O)C(=O)c3cc(-c4cccc(OC)c4)ccc32)cc1`, the figures for the IC50 in the experiment on K562 and in the experiment with HepG2 were 100 nM and 1890 nM, respectively.

Take `COc1ccc(CN2C(=O)C(=O)c3cc(-c4ccc(C(C)(C)C)cc4)ccc32)cc1`: the IC50 was 2250 nM with K562 and 4580 nM in the experiment with HepG2.

On to `COc1ccc(CN2C(=O)/C(=C\c3ccccc3)c3cc(-c4ccc(OC)cc4)ccc32)cc1`, for which the IC50 in the experiment on K562 and with HepG2 was over 10000 nM each time.

As to `COc1ccc(CN2C(=O)C(=O)c3cc(-c4ccc(C#N)cc4)ccc32)cc1`, the IC50 was found to be 260 nM in the experiment on K562 and 890 nM with HepG2.

As for `COc1ccc(-c2ccc3c(c2)C(=O)C(=O)N3Cc2cccc(Cl)c2)cc1`, the values for the IC50 with K562 and with HepG2 were 200 nM and 320 nM, respectively.

`COc1ccc(CN2C(=O)C3(OCCO3)c3cc(-c4ccc(OC)cc4)ccc32)cc1`: the IC50 in the experiment with K562 and in the experiment on HepG2 was over 10000 nM in each case.

For the molecule `COc1ccc(-c2ccc3c(c2)C(=O)C(=O)N3Cc2ccccc2Cl)cc1`, the IC50 was 380 nM in the experiment on K562 and 600 nM in the experiment on HepG2.

Regarding `COc1ccc(CN2C(=O)C(C)(O)c3cc(-c4ccc(OC)cc4)ccc32)cc1` (stereo not drawn), the concentration for half-maximal inhibition (IC50) in the experiment with K562 and with HepG2 was over 10000 nM in each case.

Consider `O=C1Nc2ccc(F)cc2C1=O` [5-FLUOROISATIN], for which the IC50 with K562 and in the experiment on HepG2 was over 10000 nM throughout.

Take `COc1ccc(CN2C(=O)C(=O)c3cc(-c4ccc(OC)c(OC)c4)ccc32)cc1`: the IC50 is 260 nM in the experiment on K562 and over 10000 nM in the experiment on HepG2.

Take `COc1ccc(CN2C(=O)C(=O)c3cc(-c4ccc(Cl)cc4)ccc32)cc1`: the concentration for half-maximal inhibition (IC50) with K562 worked out at 230 nM; with HepG2 it was 380 nM.

As for `CCOC(=O)/C=C1\C(=O)N(Cc2ccc(OC)cc2)c2ccc(-c3ccc(OC)cc3)cc21`, the IC50 stood at 1240 nM with K562 and 3390 nM in the experiment with HepG2.

Consider `COc1ccc(CN2C(=O)C(=O)c3cc(-c4cc(OC)cc(OC)c4)ccc32)cc1`, for which the IC50 with K562 worked out at 510 nM; in the experiment on HepG2, 1200 nM.

Regarding `COc1ccc(-c2ccc3c(c2)C(=O)C(=O)N3Cc2ccc(C#N)cc2)cc1`, the IC50 in the experiment on K562 was found to be 380 nM; in the experiment with HepG2, 1000 nM.

A word on the IC50: it is the concentration that inhibits the measured activity by half.
